Measurements as given in ChEMBL document CHEMBL5058577, “EUbOPEN Chemogenomics Library 2 (Multiplex)” (2022).

Tested on: U2OS
Test: Multiplex assay against U2OS
Type: toxicity, cell-based
Conditions: human
Outline: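 On a CQ1 microscope at 37°C and 5% CO2, live cells were imaged after compound addition. They had been stained at seeding with Hoechst33342, BioTracker Green Microtubule Cytoskeleton Dye, MitoTracker Red and Annexin V Alexa Fluor 680. CellPathfinder machine-learning gating assigned cells to Hoechst high-intensity objects or normal cells, normal cells to healthy, pyknosed or fragmented nuclei, and pyknosed cells to mitotic or apoptotic. Tubulin, mitochondrial-mass and membrane-permeability phenotypes are per cents of healthy-nucleus cells.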

[1] = 12 h, 1 µM, compound concentration 1 uM, replicate 1
[2] = 12 h, 1 µM, compound concentration 1 uM, replicate 2
[3] = 12 h, 10 µM, compound concentration 10 uM, replicate 1
[4] = 12 h, 10 µM, compound concentration 10 uM, replicate 2
[5] = 24 h, 1 µM, compound concentration 1 uM, replicate 1
[6] = 24 h, 1 µM, compound concentration 1 uM, replicate 2
[7] = 24 h, 10 µM, compound concentration 10 uM, replicate 1
[8] = 24 h, 10 µM, compound concentration 10 uM, replicate 2
[9] = 48 h, 1 µM, compound concentration 1 uM, replicate 1
[10] = 48 h, 1 µM, compound concentration 1 uM, replicate 2
[11] = 48 h, 10 µM, compound concentration 10 uM, replicate 1
[12] = 48 h, 10 µM, compound concentration 10 uM, replicate 2

Q: With `O=c1nc2[nH]c3ccccc3nc-2c(=O)[nH]1` [ALLOXAZINE] as the molecule, how does the “Population Apoptotic (%)” value [1] read?
A: 70%

Q: And the “Population Fragmented Nuclei (%)” value [1]?
A: 25%

Q: And the “Population Healthy Nuclei (%)” value [1]?
A: 61%

Q: And the “Population Hoechst High Intensity Objects (%)” value [1]?
A: 2%

Q: What about the “Population Membrane Permeable-Phenotype (%)” value [1] of the same molecule?
A: 5%

Q: And the “Population Mitochondria Different-Phenotype (%)” value [1]?
A: 0%

Q: And the “Population Mitotic Cells (%)” value [1]?
A: 29%

Q: And the “Population Normal (%)” value [1]?
A: 97%

Q: What about the “Population Pyknosed Nuclei (%)” value [1] of the same molecule?
A: 12%

Q: What about the “Population Tubulin-Different-Phenotype (%)” value [1] of the same molecule?
A: 3%

Q: And the “Total Cell Count” value [1]?
A: 195

Q: What about the “Population Apoptotic (%)” value [2] of the same molecule?
A: 75%

Q: What about the “Population Fragmented Nuclei (%)” value [2] of the same molecule?
A: 15%

Q: What about the “Population Healthy Nuclei (%)” value [2] of the same molecule?
A: 74%

Q: And the “Population Mitochondria Different-Phenotype (%)” value [2]?
A: 5%

Q: And the “Population Mitotic Cells (%)” value [2]?
A: 25%

Q: And the “Population Pyknosed Nuclei (%)” value [2]?
A: 10%

Q: What about the “Total Cell Count” value [2] of the same molecule?
A: 122

Q: And the “Population Apoptotic (%)” value [3]?
A: 86%

Q: What about the “Population Fragmented Nuclei (%)” value [3] of the same molecule?
A: 33%

Q: And the “Population Healthy Nuclei (%)” value [3]?
A: 59%

Q: And the “Population Hoechst High Intensity Objects (%)” value [3]?
A: 0%

Q: What about the “Population Membrane Permeable-Phenotype (%)” value [3] of the same molecule?
A: 7%

Q: And the “Population Mitochondria Different-Phenotype (%)” value [3]?
A: 0%

Q: And the “Population Mitotic Cells (%)” value [3]?
A: 13%

Q: What about the “Population Normal (%)” value [3] of the same molecule?
A: 99%

Q: What about the “Population Pyknosed Nuclei (%)” value [3] of the same molecule?
A: 7%

Q: What about the “Population Tubulin-Different-Phenotype (%)” value [3] of the same molecule?
A: 1%

Q: What about the “Total Cell Count” value [3] of the same molecule?
A: 212

Q: What about the “Population Apoptotic (%)” value [4] of the same molecule?
A: 88%

Q: And the “Population Fragmented Nuclei (%)” value [4]?
A: 13%

Q: What about the “Population Healthy Nuclei (%)” value [4] of the same molecule?
A: 78%

Q: And the “Population Hoechst High Intensity Objects (%)” value [4]?
A: 1%

Q: What about the “Population Mitochondria Different-Phenotype (%)” value [4] of the same molecule?
A: 5%

Q: And the “Population Mitotic Cells (%)” value [4]?
A: 11%

Q: And the “Population Normal (%)” value [4]?
A: 98%

Q: And the “Population Tubulin-Different-Phenotype (%)” value [4]?
A: 3%

Q: What about the “Total Cell Count” value [4] of the same molecule?
A: 119

Q: What about the “Population Apoptotic (%)” value [5] of the same molecule?
A: 73%

Q: What about the “Population Fragmented Nuclei (%)” value [5] of the same molecule?
A: 24%

Q: And the “Population Healthy Nuclei (%)” value [5]?
A: 66%

Q: And the “Population Hoechst High Intensity Objects (%)” value [5]?
A: 1%

Q: And the “Population Membrane Permeable-Phenotype (%)” value [5]?
A: 4%

Q: And the “Population Mitochondria Different-Phenotype (%)” value [5]?
A: 1%

Q: What about the “Population Mitotic Cells (%)” value [5] of the same molecule?
A: 26%

Q: What about the “Population Normal (%)” value [5] of the same molecule?
A: 98%

Q: What about the “Population Pyknosed Nuclei (%)” value [5] of the same molecule?
A: 8%

Q: What about the “Population Tubulin-Different-Phenotype (%)” value [5] of the same molecule?
A: 2%

Q: What about the “Total Cell Count” value [5] of the same molecule?
A: 261

Q: And the “Population Apoptotic (%)” value [6]?
A: 57%

Q: And the “Population Fragmented Nuclei (%)” value [6]?
A: 16%

Q: And the “Population Healthy Nuclei (%)” value [6]?
A: 74%

Q: What about the “Population Hoechst High Intensity Objects (%)” value [6] of the same molecule?
A: 2%

Q: What about the “Population Membrane Permeable-Phenotype (%)” value [6] of the same molecule?
A: 5%

Q: What about the “Population Mitochondria Different-Phenotype (%)” value [6] of the same molecule?
A: 5%

Q: And the “Population Mitotic Cells (%)” value [6]?
A: 42%

Q: And the “Population Normal (%)” value [6]?
A: 97%

Q: What about the “Population Pyknosed Nuclei (%)” value [6] of the same molecule?
A: 9%

Q: And the “Total Cell Count” value [6]?
A: 146

Q: And the “Population Apoptotic (%)” value [7]?
A: 78%

Q: What about the “Population Fragmented Nuclei (%)” value [7] of the same molecule?
A: 30%

Q: And the “Population Healthy Nuclei (%)” value [7]?
A: 61%

Q: And the “Population Hoechst High Intensity Objects (%)” value [7]?
A: 0%

Q: And the “Population Membrane Permeable-Phenotype (%)” value [7]?
A: 8%

Q: And the “Population Mitochondria Different-Phenotype (%)” value [7]?
A: 2%

Q: And the “Population Mitotic Cells (%)” value [7]?
A: 21%

Q: What about the “Population Normal (%)” value [7] of the same molecule?
A: 99%

Q: And the “Population Pyknosed Nuclei (%)” value [7]?
A: 8%

Q: And the “Population Tubulin-Different-Phenotype (%)” value [7]?
A: 2%

Q: And the “Total Cell Count” value [7]?
A: 237

Q: What about the “Population Apoptotic (%)” value [8] of the same molecule?
A: 75%

Q: And the “Population Fragmented Nuclei (%)” value [8]?
A: 16%

Q: And the “Population Healthy Nuclei (%)” value [8]?
A: 80%

Q: What about the “Population Hoechst High Intensity Objects (%)” value [8] of the same molecule?
A: 2%

Q: And the “Population Membrane Permeable-Phenotype (%)” value [8]?
A: 5%

Q: What about the “Population Mitochondria Different-Phenotype (%)” value [8] of the same molecule?
A: 4%

Q: What about the “Population Mitotic Cells (%)” value [8] of the same molecule?
A: 25%

Q: What about the “Population Normal (%)” value [8] of the same molecule?
A: 97%

Q: What about the “Population Pyknosed Nuclei (%)” value [8] of the same molecule?
A: 2%

Q: What about the “Population Tubulin-Different-Phenotype (%)” value [8] of the same molecule?
A: 3%

Q: And the “Total Cell Count” value [8]?
A: 148

Q: And the “Population Apoptotic (%)” value [9]?
A: 84%

Q: And the “Population Fragmented Nuclei (%)” value [9]?
A: 19%

Q: And the “Population Healthy Nuclei (%)” value [9]?
A: 71%

Q: What about the “Population Hoechst High Intensity Objects (%)” value [9] of the same molecule?
A: 1%

Q: And the “Population Membrane Permeable-Phenotype (%)” value [9]?
A: 1%

Q: And the “Population Mitochondria Different-Phenotype (%)” value [9]?
A: 1%

Q: And the “Population Mitotic Cells (%)” value [9]?
A: 15%

Q: And the “Population Normal (%)” value [9]?
A: 98%

Q: And the “Population Pyknosed Nuclei (%)” value [9]?
A: 9%

Q: And the “Population Tubulin-Different-Phenotype (%)” value [9]?
A: 1%

Q: What about the “Total Cell Count” value [9] of the same molecule?
A: 362

Q: And the “Population Apoptotic (%)” value [10]?
A: 76%

Q: And the “Population Fragmented Nuclei (%)” value [10]?
A: 18%

Q: What about the “Population Healthy Nuclei (%)” value [10] of the same molecule?
A: 72%

Q: What about the “Population Hoechst High Intensity Objects (%)” value [10] of the same molecule?
A: 6%

Q: What about the “Population Membrane Permeable-Phenotype (%)” value [10] of the same molecule?
A: 4%

Q: What about the “Population Mitochondria Different-Phenotype (%)” value [10] of the same molecule?
A: 2%

Q: What about the “Population Mitotic Cells (%)” value [10] of the same molecule?
A: 23%

Q: And the “Population Normal (%)” value [10]?
A: 93%

Q: And the “Population Pyknosed Nuclei (%)” value [10]?
A: 8%

Q: And the “Population Tubulin-Different-Phenotype (%)” value [10]?
A: 2%

Q: What about the “Total Cell Count” value [10] of the same molecule?
A: 207

Q: What about the “Population Apoptotic (%)” value [11] of the same molecule?
A: 90%

Q: What about the “Population Fragmented Nuclei (%)” value [11] of the same molecule?
A: 26%

Q: And the “Population Healthy Nuclei (%)” value [11]?
A: 66%

Q: What about the “Population Hoechst High Intensity Objects (%)” value [11] of the same molecule?
A: 1%

Q: What about the “Population Membrane Permeable-Phenotype (%)” value [11] of the same molecule?
A: 5%

Q: And the “Population Mitochondria Different-Phenotype (%)” value [11]?
A: 1%

Q: What about the “Population Mitotic Cells (%)” value [11] of the same molecule?
A: 9%

Q: And the “Population Normal (%)” value [11]?
A: 98%

Q: What about the “Population Pyknosed Nuclei (%)” value [11] of the same molecule?
A: 6%

Q: And the “Population Tubulin-Different-Phenotype (%)” value [11]?
A: 2%

Q: What about the “Total Cell Count” value [11] of the same molecule?
A: 321

Q: What about the “Population Apoptotic (%)” value [12] of the same molecule?
A: 76%

Q: What about the “Population Fragmented Nuclei (%)” value [12] of the same molecule?
A: 12%

Q: What about the “Population Healthy Nuclei (%)” value [12] of the same molecule?
A: 79%

Q: What about the “Population Membrane Permeable-Phenotype (%)” value [12] of the same molecule?
A: 3%

Q: What about the “Population Mitotic Cells (%)” value [12] of the same molecule?
A: 23%

Q: What about the “Population Pyknosed Nuclei (%)” value [12] of the same molecule?
A: 8%

Q: And the “Total Cell Count” value [12]?
A: 210
